Calls of active or inactive are those of the source. No cut-off for these calls is given here.
What was measured:
[1] = tested on: HCC 2998; assay: Growth inhibition of human HCC 2998 cells measured after 48 hrs by sulforhodamine B assay; assay type: functional
In short: (§1)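 JFCR39 panel lines were grown in RPMI 1640 with 5% FBS, penicillin and streptomycin at 37 °C in 5% CO2. After 48 h of drug exposure, total cellular protein was measured by sulforhodamine B staining. GI50 was calculated by a previously described method.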

[2] = tested on: OVCAR-3; assay: Growth inhibition of human OVCAR-3 cells measured after 48 hrs by sulforhodamine B assay; assay type: functional; in short: as §1
[3] = tested on: PC-3; assay: Growth inhibition of human PC-3 cells measured after 48 hrs by sulforhodamine B assay; assay type: functional; in short: as §1
[4] = tested on: SF-295; assay: Growth inhibition of human SF-295 cells measured after 48 hrs by sulforhodamine B assay; assay type: functional; in short: as §1
[5] = tested on: SF-539; assay: Growth inhibition of human SF-539 cells measured after 48 hrs by sulforhodamine B assay; assay type: functional; in short: as §1
[6] = tested on: A549; assay: Growth inhibition of human A549 cells measured after 48 hrs by sulforhodamine B assay; assay type: functional; in short: as §1
[7] = tested on: SK-OV-3; assay: Growth inhibition of human SK-OV-3 cells measured after 48 hrs by sulforhodamine B assay; assay type: functional; in short: as §1
[8] = tested on: MKN-1; assay: Growth inhibition of human MKN-1 cells measured after 48 hrs by sulforhodamine B assay; assay type: functional; in short: as §1
[9] = tested on: NCI-H460; assay: Growth inhibition of human NCI-H460 cells measured after 48 hrs by sulforhodamine B assay; assay type: functional; in short: as §1
[10] = Growth inhibition of human HBC5 cells measured after 48 hrs by sulforhodamine B assay; assay type: functional; in short: as §1
[11] = tested on: NCI-H226; assay: Growth inhibition of human NCI-H226 cells measured after 48 hrs by sulforhodamine B assay; assay type: functional; in short: as §1
[12] = tested on: DMS-114; assay: Growth inhibition of human DMS-114 cells measured after 48 hrs by sulforhodamine B assay; assay type: functional; in short: as §1
[13] = tested on: SNB-75; assay: Growth inhibition of human SNB-75 cells measured after 48 hrs by sulforhodamine B assay; assay type: functional; in short: as §1
[14] = Growth inhibition of human HBC4 cells measured after 48 hrs by sulforhodamine B assay; assay type: functional; in short: as §1
[15] = tested on: DMS-273; assay: Growth inhibition of human DMS-273 cells measured after 48 hrs by sulforhodamine B assay; assay type: functional; in short: as §1
[16] = tested on: U-251; assay: Growth inhibition of human U-251 cells measured after 48 hrs by sulforhodamine B assay; assay type: functional; in short: as §1
[17] = tested on: RXF 631; assay: Growth inhibition of human RXF 631 cells measured after 48 hrs by sulforhodamine B assay; assay type: functional; in short: as §1
[18] = tested on: SF-268; assay: Growth inhibition of human SF-268 cells measured after 48 hrs by sulforhodamine B assay; assay type: functional; in short: as §1
[19] = tested on: DU-145; assay: Growth inhibition of human DU-145 cells measured after 48 hrs by sulforhodamine B assay; assay type: functional; in short: as §1
[20] = tested on: OVCAR-8; assay: Growth inhibition of human OVCAR-8 cells measured after 48 hrs by sulforhodamine B assay; assay type: functional; in short: as §1
[21] = tested on: MKN-7; assay: Growth inhibition of human MKN-7 cells measured after 48 hrs by sulforhodamine B assay; assay type: functional; in short: as §1
[22] = tested on: ACHN; assay: Growth inhibition of human ACHN cells measured after 48 hrs by sulforhodamine B assay; assay type: functional; in short: as §1
[23] = tested on: OVCAR-5; assay: Growth inhibition of human OVCAR-5 cells measured after 48 hrs by sulforhodamine B assay; assay type: functional; in short: as §1
[24] = Residual PI3K activity in human A549 cell lysate at 1 uM preincubated with compound for 5 mins followed by [gamma-32p]-ATP addition measured after 20 mins by immunoprecipitation based liquid scintillation spectroscopic analysis relative to control; details: A549, 25 min
[25] = tested on: HCT-116; assay: Growth inhibition of human HCT-116 cells measured after 48 hrs by sulforhodamine B assay; assay type: functional; in short: as §1
[26] = Inhibition of PI3K in human A549 cell lysate preincubated with compound for 5 mins followed by [gamma-32p]-ATP addition measured after 20 mins by immunoprecipitation based liquid scintillation spectroscopic analysis; assay type: subcellular
In short: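 PI3K immunoprecipitated with anti-p85 polyclonal antibody and protein G–agarose from A549 lysate (2–4 mg/mL protein), washed, suspended in buffer C (100 mM NaCl, 20 mM Tris pH 7.5) with 200 μg/mL phosphatidylinositol; compound preincubated 5 min at 25 °C; reaction started with [γ-32P]ATP (20 μM final) and 20 mM MgCl2, run 20 min at 25 °C; PI3P separated by TLC, counted by scintillation; activity as % of no-compound cpm.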

[27] = tested on: MDA-MB-231; assay: Growth inhibition of human MDA-MB-231 cells measured after 48 hrs by sulforhodamine B assay; assay type: functional; in short: as §1
[28] = tested on: MKN-74; assay: Growth inhibition of human MKN74 cells measured after 48 hrs by sulforhodamine B assay; assay type: functional; in short: as §1
[29] = tested on: NCI-H23; assay: Growth inhibition of human NCI-H23 cells measured after 48 hrs by sulforhodamine B assay; assay type: functional; in short: as §1
[30] = tested on: HT-29; assay: Growth inhibition of human HT-29 cells measured after 48 hrs by sulforhodamine B assay; assay type: functional; in short: as §1
[31] = tested on: HCT-15; assay: Growth inhibition of human HCT-15 cells measured after 48 hrs by sulforhodamine B assay; assay type: functional; in short: as §1
[32] = Growth inhibition of human BSY1 cells measured after 48 hrs by sulforhodamine B assay; assay type: functional; details: BSY-1; in short: as §1
[33] = tested on: MKN-28; assay: Growth inhibition of human MKN-28 cells measured after 48 hrs by sulforhodamine B assay; assay type: functional; in short: as §1
[34] = tested on: St-4; assay: Growth inhibition of human St-4 cells measured after 48 hrs by sulforhodamine B assay; assay type: functional; in short: as §1
[35] = tested on: SNB-78; assay: Growth inhibition of human SNB-78 cells measured after 48 hrs by sulforhodamine B assay; assay type: functional; in short: as §1
[36] = tested on: KM12; assay: Growth inhibition of human KM12 cells measured after 48 hrs by sulforhodamine B assay; assay type: functional; in short: as §1
[37] = tested on: MKN-45; assay: Growth inhibition of human MKN-45 cells measured after 48 hrs by sulforhodamine B assay; assay type: functional; in short: as §1
[38] = tested on: LOX IMVI; assay: Growth inhibition of human LOX IMVI cells measured after 48 hrs by sulforhodamine B assay; assay type: functional; in short: as §1
[39] = tested on: NCI-H522; assay: Growth inhibition of human NCI-H522 cells measured after 48 hrs by sulforhodamine B assay; assay type: functional; in short: as §1
[40] = tested on: OVCAR-4; assay: Growth inhibition of human OVCAR-4 cells measured after 48 hrs by sulforhodamine B assay; assay type: functional; in short: as §1
[41] = tested on: A549; assay: Irreversible inhibition of PI3K in human A549 cell lysate at 1 uM preincubated with compound for 5 mins followed by [gamma-32p]-ATP addition measured after 20 mins by immunoprecipitation based liquid scintillation spectroscopic analysis; assay type: subcellular; details: time 25.0 min
In short: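 Class Ia PI3K was immunoprecipitated with anti-p85 antibody from A549 lysate and preincubated 5 min with compound at 1 μM. The mix was split: one aliquot washed four times (100 mM NaCl, 20 mM Tris pH 7.5), the other unwashed. Each aliquot was assayed with phosphatidylinositol 200 μg/mL, [γ-32P]ATP 20 μM final and MgCl2 20 mM final, 25 °C for 20 min. PI3P was separated by TLC, scraped and counted by scintillation, expressed as % of no-compound cpm.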

[42] = tested on: B16-F10; assay: Antitumor activity against mouse B16-F10 cells implanted in BDF1 mouse assessed as tumor growth inhibition at 50 mg/kg, po administered on day 0,3 and 7 measured after 14 days; assay type: functional; details: B16-F10, 336 h, time 14 day, read-out: TGI
In short: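 Male BDF1 mice given 5 × 10^5 B16F10 melanoma cells subcutaneously; dosing began 7 days after inoculation (day 0) in random groups of seven. Tumours were measured by calipers, with TV = (L × W²)/2 and RTV = TVn/TV0. T/C% on day 14 = 100 × mean RTV treated / mean RTV control. Body weight was also recorded.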

[43] = tested on: B16-F10; assay: Antitumor activity against mouse B16-F10 cells implanted in BDF1 mouse assessed as tumor size relative to control (T/C) at 100 mg/kg, iv administered on day 0,3 and 7 measured after 14 days; details: 336 h
[44] = tested on: B16-F10; assay: Antitumor activity against mouse B16-F10 cells implanted in BDF1 mouse assessed as tumor size relative to control (T/C) at 12 mg/kg, iv administered on day 0 measured after 14 days; details: 336 h

O=c1cc(N2CCOCC2)oc2c(-c3ccccc3)cccc12 [LY-294002]
GI50 [1]: 10.5 µM
GI50 [2]: 5.75 µM
GI50 [3]: 1.78 µM
GI50 [4]: 3.24 µM
GI50 [5]: 3.09 µM
GI50 [6]: 6.03 µM
GI50 [7]: 14.1 µM
GI50 [8]: 10.5 µM
GI50 [9]: 17 µM
GI50 [10]: 3.98 µM
GI50 [11]: 4.37 µM
GI50 [12]: 2.95 µM
GI50 [13]: 2.57 µM
GI50 [14]: 8.71 µM
GI50 [15]: 6.03 µM
GI50 [16]: 15.5 µM
GI50 [17]: 5.5 µM
GI50 [18]: 6.61 µM
GI50 [19]: 10 µM
GI50 [20]: 10 µM
GI50 [21]: 24 µM
GI50 [22]: 10 µM
GI50 [23]: 8.13 µM
level, % of control at 1 µM [24]: 44.6%
GI50 [25]: 15.1 µM
IC50 [26]: 0.79 µM
GI50 [27]: 5.37 µM
GI50 [28]: 18.2 µM
GI50 [29]: 16.6 µM
GI50 [30]: 15.1 µM
GI50 [31]: 9.77 µM
GI50 [32]: 5.01 µM
GI50 [33]: 24.5 µM
GI50 [34]: 20.9 µM
GI50 [35]: 2.57 µM
GI50 [36]: 15.5 µM
GI50 [37]: 7.08 µM
GI50 [38]: 6.17 µM
GI50 [39]: 3.24 µM
GI50 [40]: 4.27 µM

COC[C@H]1OC(=O)c2coc3c2[C@@]1(C)C1=C(C3=O)[C@@H]2CCC(=O)[C@@]2(C)C[C@H]1OC(C)=O [WORTMANNIN]
inhibition [41]: Active
IC50 [26]: 0.011 µM

O=c1[nH]cc(F)c(=O)[nH]1 [FLUOROURACIL]
inhibition in vivo at 50 mg/kg [42]: 68.3%

CCc1c2c(nc3ccc(OC(=O)N4CCC(N5CCCCC5)CC4)cc13)-c1cc3c(c(=O)n1C2)COC(=O)[C@]3(O)CC [IRINOTECAN]
T/C at 100 mg/kg [43]: 96%

COc1cccc2c1C(=O)c1c(O)c3c(c(O)c1C2=O)C[C@@](O)(C(=O)CO)C[C@@H]3O[C@H]1C[C@H](N)[C@H](O)[C@H](C)O1 [DOXORUBICIN]
T/C at 12 mg/kg [44]: 24%

Reference: ChEMBL document CHEMBL5661968, “Antitumor activity of ZSTK474, a new phosphatidylinositol 3-kinase inhibitor” (J Natl Cancer Inst, 2006)
